The list is not random: actives were taken first. Their share in the collection is about 1.5%.
LANA-H2B inh: blocks KSHV LANA binding to histone H2A/H2B; Q9QR71; cell-free LANA-H2A/H2B peptide, fluorescence polarization; inhibition, % (no concentration beside the values); hit rate 0.6% among 320,000; in the data active means inhibition mostly above about 10%, no sharp cut-off; inactive means mostly below about 6.7%
EBNA-1 inhibitor: blocks EBNA-1 binding to DNA; EBNA-1 DNA binding, fluorescence polarization; inhibition, % at 14.8 µM; hit rate 0.34% among 300,000; AID 1950; in the data active means inhibition above about 28%
ZTA counter: counter-screen for EBNA-1 inhibitors: inhibitors of Epstein-Barr virus ZTA | P03206 | ZTA-DNA binding, fluorescence polarization | inhibition, % at 11 µM | hit rate 0.15% among 320,000 | AID 2234; in the data active means inhibition above about 33%
HNF4A DNA FP: change in binding of human HNF4 alpha to DNA; AID 1224865; activity change, % at 10 µM; hit rate 0.3% among 360,000; HNF4a-FITC DNA binding, fluorescence polarization, 1 h; P41235; in the data active means activity change above about 30%, passing the limit was not always enough
Target sequence (P41235 whole entry, looked up): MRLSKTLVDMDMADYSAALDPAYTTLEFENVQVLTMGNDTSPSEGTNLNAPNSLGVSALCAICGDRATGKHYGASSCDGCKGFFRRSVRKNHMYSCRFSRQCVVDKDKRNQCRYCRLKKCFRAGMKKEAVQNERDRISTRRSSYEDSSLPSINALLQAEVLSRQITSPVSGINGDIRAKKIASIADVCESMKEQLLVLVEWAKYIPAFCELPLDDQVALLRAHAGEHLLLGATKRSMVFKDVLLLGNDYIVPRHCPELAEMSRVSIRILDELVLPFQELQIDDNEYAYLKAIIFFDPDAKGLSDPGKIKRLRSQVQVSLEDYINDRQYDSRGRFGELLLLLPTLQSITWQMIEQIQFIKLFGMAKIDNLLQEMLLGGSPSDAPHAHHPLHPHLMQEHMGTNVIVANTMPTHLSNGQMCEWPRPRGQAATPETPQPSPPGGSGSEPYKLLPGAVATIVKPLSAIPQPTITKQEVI
Bfl-1 A1 inh: inhibitors of the anti-apoptotic protein A1, read as caspase activation; hit rate 0.066% among 330,000; MEF A1-2A-BIM cells, Caspase-Glo 3/7 luminescence, 3 h; percent of clofoctol response, vehicle zero; AID 2462; caspase activation, % (no concentration beside the values);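 active means over half of replicate activation scores above 10%, or exactly half above 10 with the replicate mean above 10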
CSN deneddyl inh: inhibitors of human CSN-mediated cullin deneddylation; inhibition, % at 12.5 µM; AID 651999; Q92905; hit rate 0.38% among 360,000; Purified CSN, SCF-Nedd8-OG deneddylation, fluorescence polarization;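 active means pattern-corrected inhibition above about 35%, with an unprinted fluorescence ratio check between 0.5 and 1.5, limit read from the data, passing the limit was not always enough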;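 further: 0% = enzyme with substrate and 100% = substrate without enzyme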
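assay system = purified human Csn5 enzyme expressed in HEK293T cells | amount = 0.24 nM enzyme | buffer or medium = Tris/NaCl/DTT buffer, pH 7.5 | reagent = 10 nM SCFSkp2-Nedd8OG | compound = one concentration, 12.5 µM, 0.25% DMSO | times = 90 min reaction at room temperature | signal = FP | read-out basis = % inhibition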
EBNA-1 inh conf: EBNA-1 (EBV) inhibition, confirmation. shares compounds with EBNA-1 inhibitor. Recombinant EBNA-1 DBD, Cy5-DNA fluorescence polarization. inhibition, % at 14.8 µM. hit rate 35% among 830;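 active means mean inhibition across replicates above a set limit taken from the earlier primary screen, cut at about 28% in these data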;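 further: plate controls were EBNA-1 protein with DMSO for no effect and wells lacking EBNA-1 for full effect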
ZTA counter trip: counter-screen for EBNA-1 inhibitors: Epstein-Barr virus ZTA inhibitors, triplicate; 830 tested, under 10 active; inhibition, % at 11.1 µM; shares compounds with EBNA-1 inhibitor; Zta-ZRE DNA binding, Cy5 fluorescence polarization;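 active means mean inhibition over triplicates above a set limit taken from the primary EBNA-1 screen, cut at about 37% in these data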;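 further: purified full length Zta protein with Cy5 labeled ZRE DNA probe; 0% = Zta with DMSO and 100% = wells lacking Zta protein; inhibitors lower polarization by freeing the labeled DNA probe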
* = called active by the depositor; / = not tested or not shown.

SMILES	LANA-H2B inh	EBNA-1 inhibitor	ZTA counter	HNF4A DNA FP	Bfl-1 A1 inh	CSN deneddyl inh	EBNA-1 inh conf	ZTA counter trip
Cn1cc(CCNC(=O)CC2C(=O)NCCN2CC(c2ccccc2)c2ccccc2)cn1 (stereo not drawn)	2	-12	-6	3	0	-4	/	/
COC(=O)c1ccc(NC(=O)Cn2nc(-c3ccncc3)nc2SCC(=O)Nc2nccs2)cc1	4	52*	-17	8	0	8	35*	-14
CN(C(=O)CS(=O)(=O)c1cn(CC(=O)N2CCOCC2)c2ccccc12)c1ccccc1	34*	2	-32	1	0	-4	/	/
Cc1ccc([C@H]2C(C(=O)O)=CCN2S(=O)(=O)c2ccc(C)cc2)cc1	/	/	/	1	/	-1	/	/
Cc1cc(Cl)ccc1OCC(=O)Nc1ccccc1N1CCOCC1	8	9	8	1	-1	-1	/	/
NS(=O)(=O)c1ccc(NC(=S)Nc2ccn(Cc3cccc4ccccc34)n2)cc1	0	29*	-1	-3	0	3	34*	-4
Cc1oc(-c2ccccc2)nc1C(=O)Nc1nccs1	4	52*	11	5	0	-2	0	0
CCOC(=O)COc1cccc2c(=O)n(CC(=O)N3CCc4ccccc43)ccc12	3	36*	9	-1	0	-1	17	1
COc1cc(C(=O)NC(C)c2ccc(-n3ccnc3)cc2)cc(OC)c1C (stereo not drawn)	-5	5	1	0	0	2	/	/
COC(=O)C1=C(CSc2nc3ccccc3s2)NC(=O)NC1c1ccc(F)cc1 (stereo not drawn)	0	42*	-3	2	0	5	16	2
Cc1sc2nc(SCC(=O)NCc3ccco3)n(CCc3ccccc3)c(=O)c2c1C	-1	30*	4	6	1	4	3	0
c1ccc(CN(CC2=NCCN2)c2ccccc2)cc1	6	-5	5	7	0	-1	/	/
O=C(CSc1ncccc1-c1nc2ccccc2[nH]1)N1CCc2ccccc21	4	32*	-7	2	-5	-1	9	4
COCC(=O)N1CCC(Oc2ccc(C(=O)N3CCCCCCC3)cc2)CC1	9	0	-11	0	0	0	/	/
NS(=O)(=O)c1ccc(CCNC(=O)C2CCC(CNS(=O)(=O)c3ccc(Br)s3)CC2)cc1 (stereo not drawn)	1	59*	-13	5	0	-3	24	-6
CC(NC(=O)COc1ccc(/C=N/NC(=O)C(=O)Nc2ccccc2Br)cc1)c1ccccc1 (stereo not drawn)	-1	34*	-10	-2	0	7	50*	9
CCOc1ccc(NC(=O)Nc2cccn(Cc3ccccc3)c2=O)cc1	1	-9	-2	-3	1	0	/	/
O=C(Nc1nc2cc3c(cc2s1)OCCO3)c1ccc(N2C(=O)CCC2=O)cc1	2	62*	-2	0	-1	-4	57*	23
CN1CCN(c2ccc(-c3cccc(NC(=O)COc4ccc(Cl)cc4Cl)c3)nn2)CC1	3	28*	18	1	-12	4	51*	-4
O=C(CCc1ccccc1)Nc1cc(C(=O)O)cc(C(=O)O)c1	-1	2	10	-2	0	-5	/	/
CCOC(=O)c1c(C)n(OCc2ccccc2)c2ccc3c(no[n+]3[O-])c12	-7	-3	0	4	0	-4	/	/
Cc1ccc(NC(=S)NC(=O)c2ccc(F)cc2)cc1S(=O)(=O)Nc1ccccc1Cl	-4	28*	5	3	0	-4	-7	-13
O=C(CCCN1C(=O)c2cccnc2C1=O)Nc1ccccc1F	-1	-3	2	1	0	-1	/	/
COc1ccccc1Cc1c(-c2ccc(C#N)cc2)nc2ccc(C)cn12	/	/	/	5	/	0	/	/
O=C(c1ccc(S(=O)(=O)N2CCCCCC2)cc1)N1CCC(CN2C(=O)c3cccc4cccc(c34)C2=O)CC1	-5	30*	4	4	0	-5	-5	4
SMILES	LANA-H2B inh	EBNA-1 inhibitor	ZTA counter	HNF4A DNA FP	Bfl-1 A1 inh	CSN deneddyl inh	EBNA-1 inh conf	ZTA counter trip
CC1CCCCN1C(C(=O)O)c1ccccc1 (stereo not drawn)	3	2	-11	-1	0	-12	/	/
Cc1ccccc1Cc1c(C)nc2nc(SCC(=O)NCCCN3CCCCC3)nn2c1C	-4	-3	2	9	1	-4	/	/
CCCNC(=O)CSc1nnc(NC(=O)C2CC(=O)N(c3ccccc3OC)C2)s1 (stereo not drawn)	/	/	/	-1	/	0	/	/
CCOC(=O)C1=CCN(S(=O)(=O)c2ccccc2Br)C1c1cccc(F)c1 (stereo not drawn)	/	/	/	-4	/	-1	/	/
CCOc1ccc(NC(=O)c2cccc(NC(=O)c3ccccc3)c2)cc1	7	46*	0	0	0	-4	37*	-3
O=C(CCC(=O)Nc1ccc(F)cc1)N/N=C/c1ccc(Br)cc1	-3	21	11	-1	-1	-2	/	/
O=c1c2ccccc2nc(SCc2nc3ccccc3s2)n1Cc1ccco1	-2	49*	-6	-1	0	3	4	6
S=C1Nc2ccccc2CS1	/	/	/	-5	/	-2	/	/
Cc1cccc(C)c1OCc1cc(C(=O)NC2CCC2)no1	0	-1	-9	-2	-1	-2	/	/
CC1CC(C)CN(S(=O)(=O)c2ccc(C(=O)NCc3ccc4c(c3)OCO4)cc2)C1 (stereo not drawn)	-2	53*	-3	2	0	-3	-18	-17
COc1ccc(/C=C/C(=O)Oc2cccc(/C=N/NC(=O)COc3c(C)cccc3C)c2)cc1	2	39*	4	-1	0	-5	74*	7
CCn1c(COc2cc(C)ccc2C(C)C)nnc1SCC(=O)Nc1nccs1	-3	-5	7	-9	1	5	/	/
COC(=O)[C@@]12C[C@@H](CC(=O)NCc3cccc(C(F)(F)F)c3)C(=O)N(CCc3ccc(OC)c(OC)c3)C1=CCC(C)(C)C2	/	/	/	0	/	0	/	/
O=C(CSc1nnc(-c2ccc(O)cc2)o1)Nc1ccc2c(c1)OCCO2	1	34*	-7	0	1	3	12	9
COc1ccc(-c2cc(CCCC(=O)NCCc3ccc(OC)cc3OC)no2)cc1	4	36*	1	3	2	-2	46*	13
CCOc1ccc(Nc2nnc(SCc3nc4ccccc4c(=O)[nH]3)s2)cc1	4	38*	12	0	0	0	52*	24
Cc1ccc(S(=O)(=O)/N=C(\N)Nc2nc(C)c3ccc(C)cc3n2)cc1	2	37*	8	-4	0	4	15	-1

Source: PubChem BioAssay (several laboratories)
